The text below walks through data of ChEMBL document CHEMBL3779825, “Design, Synthesis, and Structural Optimization of Lycorine-Derived Phenanthridine Derivatives as Wnt/β-Catenin Signaling Pathway Agonists” (J Nat Prod, 2016).

The source made the active and inactive calls. The rule behind the calls is not given here.

Holding throughout (assay type): cell-based
The nature of test [1]: Activation of Wnt/beta-catenin signaling pathway in HEK293T cells in presence of Wnt3a-conditioned medium incubated for 6 hrs by luciferase reporter gene assay. The conditions noted are these: Homo sapiens; HEK-293T. In a few lines:
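HEK293T cells were grown in DMEM with 10% heat-inactivated FBS at 37 °C in 5% CO2. Cells were seeded in 24-well plates and lipofected with 250 ng total plasmid per well: 20 ng TOPFlash, 25 ng EGFP-C1, and LacZ plasmid as filler. Luciferase luminescence was normalized to lysate GFP fluorescence. The value reported is the concentration doubling Wnt activation.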
(In general: A reporter such as luciferase makes a cellular process visible.)

Test [2] in a line: Activation of Wnt/beta-catenin signaling pathway in HEK293T cells assessed as increase in NKD1 expression at 5 to 20 uM in presence of Wnt3a-conditioned medium incubated for 6 hrs by quantitative real time PCR analysis. To be noted: Homo sapiens, HEK-293T. In a few lines: (§1)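 HEK293T cells were grown in DMEM with 10% (v/v) heat-inactivated FBS at 37 °C in 5% CO2/95% air. Cells were exposed to compound together with control medium or Wnt3a-conditioned medium for 6 h.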
Background: In qPCR the cycle at which signal appears reflects the starting amount.

Test [3] in a line: Activation of Wnt/beta-catenin signaling pathway in HEK293T cells assessed as increase in Axin-2 expression at 5 to 20 uM in presence of Wnt3a-conditioned medium incubated for 6 hrs by quantitative real time PCR analysis. To be noted: Homo sapiens, HEK-293T. In outline: as §1
The nature of test [4]: Activation of Wnt/beta-catenin signaling pathway in HEK293T cells preincubated for 1 hr followed by Wnt3a stimulation and subsequent addition of compound measured after 6 hrs by luciferase reporter gene assay. To be noted: Homo sapiens; HEK-293T.

Regarding `CCc1cccc2c1N(C)Cc1cc(O)c(O)cc1-2`, the CD in test [1] is 5 µM.
Still for that read-out and setting: to `CCc1cccc2c1N(C)Cc1cc3c(cc1-2)OCO3` belongs 5 µM; to `C#CCOc1cc2c(cc1OCC#C)-c1cccc(CC)c1N(C)C2`, 5 µM.
On the same count and under the same terms, the entry for `CCc1cccc2c1N(C)Cc1cc(OCc3cc(C)nn3C)c(OCc3cc(C)nn3C)cc1-2` is “inactive”; for `CCc1cccc2c1N(C)Cc1cc(OCc3ccc(-n4cccn4)cn3)c(OCc3ccc(-n4cccn4)cn3)cc1-2` it is “inactive”.
With `NCCn1cc(COc2cccc(OCc3cn(CCN)nn3)c2)nn1`, in test [1], the outcome was Active.
On to `CCc1cccc2c1N(C)Cc1cc(OCc3cn(CCN)nn3)c(OCc3cn(CCN)nn3)cc1-2`, for which the result in test [2] and in test [3] was Active. The CD in test [1] stood at 1.25 µM.
Consider `CCc1cccc2c1N(C)Cc1cc(OCc3cn(CCNC(C)=O)nn3)c(OCc3cn(CCNC(C)=O)nn3)cc1-2`, for which the result in test [2] and in test [3] was Active. Also, in test [1], the CD came to 2.5 µM.
Turning to `CCc1cccc2c1N(C)Cc1cc(OCc3cc(OC)cc(OC)c3)c(OCc3cc(OC)cc(OC)c3)cc1-2`, the CD entry in test [1] was “inactive”.
Turning to `O=C1N[C@H]2[C@H](CS[C@H]2CCCCC(=O)ON2C(=O)CCC2=O)N1`, the outcome in test [1] was inactive.
In test [4], `CCc1cccc2c1N(C)Cc1cc(OCc3cn(CCNC(=O)CCCC[C@@H]4SC[C@@H]5NC(=O)N[C@@H]54)nn3)c(OCc3cn(CCNC(=O)CCCC[C@@H]4SC[C@@H]5NC(=O)N[C@@H]54)nn3)cc1-2` came in with a CD of 0.325 µM.
With `[N-]=[N+]=NCCNC(=O)CCCC[C@@H]1SC[C@@H]2NC(=O)N[C@@H]21`, the outcome in test [1] was inactive.
For `CCc1cccc2c1N(C)Cc1cc(OC)c(OC)cc1-2`, the CD in test [1] stood at 2.5 µM.
Turning to `O=C(O)CCCC[C@@H]1SC[C@@H]2NC(=O)N[C@@H]21`, in test [1], the outcome was inactive.
On the same count and under the same terms, to `NCCn1cc(COc2ccccc2OCc2cn(CCN)nn2)nn1` belongs “Active”.
`CCc1cccc2c1N(C)Cc1cc(OCc3cc4cc(Cl)ccc4s3)c(OCc3cc4cc(Cl)ccc4s3)cc1-2`: the outcome in test [2] and in test [3] was inactive. Also, the CD result in test [1] is “inactive”.
Regarding `C=Cc1cccc2c1N(C)Cc1cc(O)c(O)cc1-2`, in test [1], the CD stood at 10 µM.
On the same count and under the same terms, to `CCOc1cc2c(cc1OCC)-c1cccc(CC)c1N(C)C2` belongs 5 µM; to `CCc1cccc2c1N(C)Cc1cc(OCc3cc(C)n(C)n3)c(OCc3cc(C)n(C)n3)cc1-2`, “inactive”.
Still for that read-out and setting: the entry for `C=Cc1cccc2c1N(C)Cc1cc3c(cc1-2)OCO3` is “inactive”.
As for `CCc1cccc2c1N(C)Cc1cc(OCc3ccc(-c4ccccc4C(=O)OC)cc3)c(OCc3ccc(-c4ccccc4C(=O)OC)cc3)cc1-2`, the outcome in test [2] and in test [3] was inactive. Moreover, the CD result in test [1] was “inactive”.
As for `C=Cc1cccc2c1N(C)Cc1cc(OCC)c(OCC)cc1-2`, the CD result in test [1] is “inactive”.
